According to ChEMBL document CHEMBL1135941, “Synthesis and biological activity of the new 5-fluorocytosine derivatives, 5'-deoxy-N-alkyloxycarbonyl-5-fluorocytosine-5'-carboxylic acid” (Bioorg Med Chem Lett, 2002):
≈ marks a conversion by molar mass, not a printed value. Where “and” joins values, the source holds several entries; their conditions need not be identical. Equal values may be shown once.

Legend:
A549 = experiment: Inhibitory concentration of compound for cytotoxicity against […] human lung cells was determined; assay type: functional, cell-based
Summary of the method: (§1)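 MTT cytotoxicity assay on human cancer cell lines: A549 (lung), SK-OV-3 (ovarian), HCT15 (colon) and SK-MEL-2 (melanoma). Cells were incubated with compound for 3 days before the MTT read-out. Activity is reported as IC50 in μg/mL.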

SK-MEL-2 = experiment: Inhibitory concentration of compound for cytotoxicity against SK-MEL-2 human melanoma cells was determined; assay type: functional, cell-based; summary of the method: as §1
HCT-15 = experiment: Inhibitory concentration of compound for cytotoxicity against HCT15 human colon cells was determined; assay type: functional, cell-based; summary of the method: as §1
[1] = Toxicity by oral administration of single dose in mice; settings: mouse, in vivo
SK-OV-3 = experiment: Inhibitory concentration of compound for cytotoxicity against SK-OV-3 human ovarian cells was determined; assay type: functional, cell-based; summary of the method: as §1
[2] = Toxicity by oral administration of single dose in mice for 21 days; settings: mouse, in vivo, 504 h
Mus musculus [3] = experiment: In vivo mean survival time of L1210 leukemic BDF1 mice when compound (0.0032 mmol/kg/day) was administered orally
Mus musculus [4] = experiment: In vivo mean survival time of L1210 leukemic BDF1 mice when compound (0.016 mmol/kg/day) was administered orally
Mus musculus [5] = experiment: Percent increase in life span of L1210 leukemic BDF1 mice when compound (0.15 nmol/kg/day) was administered intravenously; assay type: functional
Mus musculus [6] = experiment: In vivo mean survival time of L1210 leukemic BDF1 mice when compound (0.23 nmol/kg/day) was administered intravenously; assay type: functional
Mus musculus [7] = experiment: In vivo mean survival time of L1210 leukemic BDF1 mice when compound (0.67 mmol/kg/day) was administered orally

C#CCOC(=O)Nc1nc(=O)n(C2O[C@H](C(=O)O)[C@@H](O)[C@H]2O)cc1F (stereo partly specified)
IC50 (A549): 0.005 µg/mL (≈ 0.014 µM) | IC50 (SK-MEL-2): 0.007 µg/mL (≈ 0.0196 µM) | IC50 (HCT-15): 0.04 µg/mL (≈ 0.112 µM) | LD50 [1]: 12 mg/kg | IC50 (SK-OV-3): 0.005 µg/mL (≈ 0.014 µM)

O=C(Nc1nc(=O)n(C2O[C@H](C(=O)O)[C@@H](O)[C@H]2O)cc1F)Oc1ccccc1 (stereo partly specified)
IC50 (A549): 0.55 µg/mL (≈ 1.39 µM) | IC50 (SK-MEL-2): 0.1 µg/mL (≈ 0.253 µM) | IC50 (HCT-15): 0.39 µg/mL (≈ 0.987 µM) | IC50 (SK-OV-3): 0.12 µg/mL (≈ 0.304 µM)

O=C(Nc1nc(=O)n(C2O[C@H](C(=O)O)[C@@H](O)[C@H]2O)cc1F)OCc1ccccc1 (stereo partly specified)
IC50 (A549): 0.37 µg/mL (≈ 0.904 µM) | IC50 (SK-MEL-2): 0.1 µg/mL (≈ 0.244 µM) | IC50 (HCT-15): 0.17 µg/mL (≈ 0.415 µM) | IC50 (SK-OV-3): 0.07 µg/mL (≈ 0.171 µM)

C=CCOC(=O)Nc1nc(=O)n(C2O[C@H](C(=O)O)[C@@H](O)[C@H]2O)cc1F (stereo partly specified)
LD50 [2]: 22 mg/kg/day | IC50 (A549): 0.04 µg/mL (≈ 0.111 µM) | MST (Mus musculus [3]): 22.1 days | MST (Mus musculus [4]): 24.8 days | IC50 (SK-MEL-2): 0.008 µg/mL (≈ 0.0223 µM) | IC50 (HCT-15): 0.032 µg/mL (≈ 0.0891 µM) | LD50 [1]: 650 mg/kg | IC50 (SK-OV-3): 0.008 µg/mL (≈ 0.0223 µM)

CCOC(=O)Nc1nc(=O)n(C2O[C@H](C(=O)O)[C@@H](O)[C@H]2O)cc1F (stereo partly specified)
IC50 (A549): 0.49 µg/mL (≈ 1.41 µM) | IC50 (SK-MEL-2): 0.16 µg/mL (≈ 0.461 µM) | IC50 (HCT-15): 0.47 µg/mL (≈ 1.35 µM) | IC50 (SK-OV-3): 0.16 µg/mL (≈ 0.461 µM)

O=c1[nH]cc(F)c(=O)[nH]1 [FLUOROURACIL]
IC50 (A549): 0.26 µg/mL (≈ 2 µM) | ILS (Mus musculus [5]): 87.5% and 62.5% | IC50 (SK-MEL-2): 0.63 µg/mL (≈ 4.84 µM) | IC50 (HCT-15): 0.11 µg/mL (≈ 0.846 µM) | MST (Mus musculus [6]): 16.5 days and 14.3 days | IC50 (SK-OV-3): 0.03 µg/mL (≈ 0.231 µM)

CCCCCOC(=O)Nc1nc(=O)n(C2O[C@H](C(=O)O)[C@@H](O)[C@H]2O)cc1F (stereo partly specified)
IC50 (A549): 0.17 µg/mL (≈ 0.437 µM) | MST (Mus musculus [7]): 11.3 days | IC50 (SK-MEL-2): 0.03 µg/mL (≈ 0.0771 µM) | IC50 (HCT-15): 0.12 µg/mL (≈ 0.308 µM) | IC50 (SK-OV-3): 0.03 µg/mL (≈ 0.0771 µM)
